Active and inactive are the calls of the source. The calls are words filed in the database; no cut-off is given here.
How the values were obtained:
Haemonchus contortus [1] = test: Parasiticidal activity against Haemonchus contortus McMaster; format: functional
Procedure, shortened: (§1)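 Larval development assay with Haemonchus contortus larvae. The endpoint was LD99, and the assay was performed by an external screening contractor.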

Ctenocephalides felis [2] = test: Parasiticidal activity against Ctenocephalides felis after 8 hrs; format: functional
Procedure, shortened: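 Cat flea contact assay: compound applied in acetone to the base of four flasks at 1.26 µg/cm², held at 25 ± 1 °C and 75 ± 5% humidity. Dead fleas counted at 8 h, and pooled counts converted to percent mortality.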

Ctenocephalides felis [3] = test: Parasiticidal activity against Ctenocephalides felis after 24 hrs; format: functional; set-up: concentration or dose not given beside the values
Procedure, shortened: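 Single-dose in vitro cat flea assay: compound in acetone (0.5 mL) coated on the base of four 100 mL flasks at 1.26 µg/cm². Flasks held at 25 ± 1 °C and 75 ± 5% humidity for 24 h. Dead fleas counted per flask, and pooled data expressed as percent mortality.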

Ctenocephalides felis [4] = test: Parasiticidal activity against Ctenocephalides felis; format: functional
Saccharomyces cerevisiae = test: Parasiticide activity against Saccharomyces cerevisiae; format: functional, organism-based
[5] = system: Teladorsagia circumcincta; test: Parasiticidal activity against Ostertagia circumcincta McMaster; format: functional
Haemonchus contortus [6] = test: Parasiticidal activity against benzimidazole-resistant Haemonchus contortus Lawes; format: functional; procedure, shortened: as §1
Haemonchus contortus [7] = test: Parasiticidal activity against levamisole-resistant Haemonchus contortus Lawes; format: functional; procedure, shortened: as §1
Haemonchus contortus [8] = test: Parasiticidal activity against avermectin-resistant Haemonchus contortus CAVR; format: functional; procedure, shortened: as §1
[9] = system: Trichostrongylus colubriformis; test: Parasiticidal activity against Trichostrongylus colubriformis; format: functional
Bacillus subtilis = test: Parasiticidal activity against Bacillus subtilis; format: functional
[10] = Cytotoxicity against mouse NS1 cells; format: functional

Molecule | LD99 (Haemonchus contortus [1]) | Activity (Ctenocephalides felis [3]) | also measured
Cn1cccc1/C=C(\C#N)c1ccc(Cl)cc1 | 7.8 µM | – | Activity (Ctenocephalides felis [2]): 13%
N#C/C(=C\c1ccc[nH]1)c1ccc(Cl)c(Cl)c1 | 2.9 µM | 41% | –
N#C/C(=C\c1ccc[nH]1)c1ccccc1C(F)(F)F | – | 14% | –
CC(C)(C)OC(=O)n1cccc1/C=C(\C#N)c1ccc(Cl)cc1 | 11 µM | 9% | –
N#C/C(=C\c1ccc[nH]1)c1ccccc1 | 2.4 µM | 98% | LC50 (Ctenocephalides felis [4]): 0.26 ug/sq.cm
N#C/C(=C\c1ccc[nH]1)c1ccc(F)cc1Cl | 12 µM | 30% | –
Cc1cccc(/C(C#N)=C/c2ccc[nH]2)c1 | 6 µM | 42% | –
CCC(=O)n1cccc1/C=C(\C#N)c1ccc(Cl)cc1 | 1.3 µM | 12% | –
N#C/C(=C\c1ccc[nH]1)c1cccc(Oc2ccccc2)c1 | 11 µM | 10% | –
IVERMECTIN | 0.0057 µM | – | –
COc1ccccc1/C(C#N)=C/c1ccc[nH]1 | – | 9% | –
CC(C)(C)c1ccc(/C(C#N)=C/c2ccc[nH]2)cc1 | 13 µM | 87% | LC50 (Ctenocephalides felis [4]): 0.48 ug/sq.cm
c1ccc([C@H]2CN3CCSC3=N2)cc1 [LEVAMISOLE] | 0.66 µM | – | –
N#C/C(=C\c1ccc[nH]1)c1ccc(C#N)cc1 | 46 µM | 44% | –
COc1ccc(/C(C#N)=C/c2ccc[nH]2)cc1 | 6.7 µM | 31% | –
N#C/C(=C\c1cccn1C(=O)c1ccccc1)c1ccc(Cl)cc1 | 3.8 µM | 6% | –
N#C/C(=C\c1ccc[nH]1)c1ccc(F)c(Cl)c1 | 5.1 µM | 5% | –
N#C/C(=C\c1ccc[nH]1)c1c(F)cccc1F | 52 µM | 17% | –
CC(C)=CCn1cccc1/C=C(\C#N)c1ccc(Cl)cc1 | >51 µM | 0% | –
N#C/C(=C\c1ccc[nH]1)c1ccc(Cl)cc1Cl | 11 µM | 8% | –
N#C/C(=C\c1ccc[nH]1)c1cccc(F)c1 | 8 µM | 78% | LC50 (Ctenocephalides felis [4]): 0.78 ug/sq.cm

Molecule | LD99 (Haemonchus contortus [1]) | Activity (Ctenocephalides felis [3]) | also measured
Cc1ccc(/C(C#N)=C/c2ccc[nH]2)cc1 | 4.5 µM | 69% | –
Cc1ccc(/C(C#N)=C/c2ccc[nH]2)c(C)c1 | – | 44% | –
CC(C)c1ccc(/C(C#N)=C/c2ccc[nH]2)cc1 | – | 100% | LC50 (Ctenocephalides felis [4]): 1.32 ug/sq.cm
N#C/C(=C\c1cc(Br)c[nH]1)c1cccc(C(F)(F)F)c1 | 9.5 µM | – | –
N#CC(C#N)=Cc1cc(Cl)c(Cl)[nH]1 | 1.8 µM | – | Activity (Saccharomyces cerevisiae): inactive; Activity (Ctenocephalides felis [4]): inactive; LD99 [5]: 2.2 µM; LD99 (Haemonchus contortus [6]): 2.2 µM; LD99 (Haemonchus contortus [7]): 2.2 µM; LD99 (Haemonchus contortus [8]): 2.2 µM; LD99 [9]: 9 µM; LD99 (Bacillus subtilis): 1.7 µM; LD99 [10]: 13 µM
N#C/C(=C\c1ccc[nH]1)c1ccccc1-c1ccccc1 | – | 2% | –
N#C/C(=C\c1ccc[nH]1)c1ccc(Cl)cc1 | 1.8 µM | – | LC50 (Ctenocephalides felis [4]): 0.17 ug/sq.cm; Activity (Ctenocephalides felis [2]): 95%
N#C/C(=C\c1cccn1Cc1ccccc1)c1ccc(Cl)cc1 | 44 µM | 3% | –
N#Cc1nn(-c2c(Cl)cc(C(F)(F)F)cc2Cl)c(N)c1[S+]([O-])C(F)(F)F (stereo unspecified) [FIPRONIL] | – | – | LC50 (Ctenocephalides felis [4]): 0.018 ug/sq.cm
CCOCn1cccc1/C=C(\C#N)c1ccc(Cl)cc1 | 19 µM | – | Activity (Ctenocephalides felis [2]): 6%
N#C/C(=C\c1cc(Br)c[nH]1)c1ccc(F)cc1 | 17 µM | 15% | –
N#C/C(=C\c1ccc[nH]1)c1ccc([N+](=O)[O-])cc1 | >63 µM | 6% | –
Cc1ccccc1/C(C#N)=C/c1ccc[nH]1 | 18 µM | 100% | LC50 (Ctenocephalides felis [4]): 0.08 ug/sq.cm
N#C/C(=C\c1cc(Br)c[nH]1)c1ccc(Cl)c(Cl)c1 | 7.3 µM | 19% | –
N#C/C(=C\c1ccc[nH]1)c1ccccc1Cl | 12 µM | 19% | –
N#C/C(=C\c1ccc[nH]1)c1ccc(Br)cc1 | 0.84 µM | 42% | –
N#C/C(=C\c1ccc[nH]1)c1cccc(Cl)c1 | 3.3 µM | 28% | –
N#C/C(=C\c1ccc[nH]1)c1ccccc1C#N | >68 µM | 11% | –
N#C/C(=C\c1ccc[nH]1)c1ccc(F)cc1 | 2 µM | 78% | LC50 (Ctenocephalides felis [4]): 0.3 ug/sq.cm
CCN(CC)C(=O)n1cccc1/C=C(\C#N)c1ccc(Cl)cc1 | 11 µM | 8% | –
N#C/C(=C\c1cc(Br)c[nH]1)c1cccc(F)c1 | 38 µM | 18% | –

Molecule | LD99 (Haemonchus contortus [1]) | Activity (Ctenocephalides felis [3]) | also measured
N#C/C(=C\c1cc(Cl)c(Cl)[nH]1)c1ccc(Cl)cc1 | 10 µM | 15% | –
N#C/C(=C\c1ccc[nH]1)c1ccc(-c2ccccc2)cc1 | 28 µM | 46% | –
COC(=O)n1cccc1/C=C(\C#N)c1ccc(Cl)cc1 | 4.4 µM | 16% | –
N#C/C(=C\c1ccc[nH]1)c1ccc(F)c(F)c1 | 7.6 µM | 17% | –
N#C/C(=C\c1ccc[nH]1)c1ccc(C(F)(F)F)cc1 | 3.1 µM | 20% | –
N#C/C(=C\c1cc(Br)c[nH]1)c1ccc(C(F)(F)F)cc1 | >44 µM | 15% | –
N#C/C(=C\c1ccc[nH]1)c1ccc(I)cc1 | 2.2 µM | 14% | –
N#C/C(=C\c1ccc[nH]1)c1ccc(F)cc1F | 11 µM | 5% | –
N#C/C(=C\c1ccc[nH]1)c1c(F)cccc1Cl | >61 µM | 7% | –
N#C/C(=C\c1ccc[nH]1)c1cccc(Br)c1 | 3.4 µM | 24% | –
N#C/C(=C\c1ccc[nH]1)c1cc(C(F)(F)F)cc(C(F)(F)F)c1 | >45 µM | 27% | –
Cc1ccc(S(=O)(=O)n2cccc2/C=C(\C#N)c2ccc(Cl)cc2)cc1 | 31 µM | 0% | –
N#C/C(=C\c1ccc[nH]1)c1ccc(Cl)cc1F | 10 µM | 5% | –
N#C/C(=C\c1ccc[nH]1)c1ccccc1F | 12 µM | 92% | LC50 (Ctenocephalides felis [4]): 0.59 ug/sq.cm
CN(C)C(=S)n1cccc1/C=C(\C#N)c1ccc(Cl)cc1 | 32 µM | 19% | –
N#C/C(=C\c1ccc[nH]1)c1cccc(C(F)(F)F)c1 | 3.6 µM | 56% | LC50 (Ctenocephalides felis [4]): 9.9 ug/sq.cm
N#C/C(=C\c1ccc[nH]1)c1ccccc1Br | 12 µM | 30% | –
Cc1cc(C(C#N)c2ccc(Cl)cc2)c(Cl)cc1NC(=O)c1cc(I)cc(I)c1O (stereo unspecified) [CLOSANTEL] | 9.4 µM | – | –
CCc1ccc(/C(C#N)=C/c2ccc[nH]2)cc1 | 4 µM | 58% | –
N#C/C(=C\c1cc(Br)c[nH]1)c1ccc(Cl)cc1 | 1.5 µM | 23% | –

— ChEMBL document CHEMBL1146324, “Discovery of (Z)-2-phenyl-3-(1H-pyrrol-2-yl)acrylonitrile derivatives active against Haemonchus contortus and Ctenocephalides felis (cat flea)” (2007)
